# E coli WT exp = blocks growth of wild type E. coli BW25113 | OD600 absorbance | growth inhibition, % at 100 µM | 98,000 compounds, 0.15% hits;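 active = growth inhibition above about 50% at one test dose, limit read from the data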;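 note: growth measured after 20 h incubation at 37 °C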
# HePTP inh = inhibitors of human HePTP phosphatase; inhibition, % at 20 µM; AID 521; recombinant HePTP phosphatase activity, OD absorbance; 110,000 compounds, 0.64% hits; P35236; in the data active = inhibition above about 50%;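 note: plate controls were vehicle for no effect and reference inhibitor for full effect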
# Target sequence (P35236 whole entry, looked up): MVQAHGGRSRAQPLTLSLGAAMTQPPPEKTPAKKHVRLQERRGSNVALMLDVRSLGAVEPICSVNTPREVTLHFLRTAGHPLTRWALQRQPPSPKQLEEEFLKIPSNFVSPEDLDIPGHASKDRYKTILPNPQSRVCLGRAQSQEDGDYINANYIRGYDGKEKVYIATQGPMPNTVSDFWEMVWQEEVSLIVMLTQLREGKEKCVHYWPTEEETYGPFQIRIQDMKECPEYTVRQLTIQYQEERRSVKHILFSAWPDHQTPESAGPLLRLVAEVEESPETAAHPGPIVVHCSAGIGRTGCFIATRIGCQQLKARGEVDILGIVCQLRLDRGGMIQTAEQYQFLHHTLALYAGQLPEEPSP
# PostGolgi ctrl = inhibits growth of the yeast control strain; inhibition, % at 10 µM; 98,000 compounds, 5% hits; efflux-deficient yeast background strain, growth absorbance A615, 16 h; AID 738
# PostGolgi yeast = growth inhibition of a yeast mutant, post-Golgi transport screen; post-Golgi transport phenotypic cell assay; 98,000 compounds, 0.9% hits; inhibition, % at 10 µM;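 note: yeast cells grown in 1536-well plates; yeast grown about 18 h at 30C before absorbance read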
# PLAP activator = activates human placental alkaline phosphatase; P05187; purified PLAP enzyme, luminescent substrate read-out; stronger effect = higher value; activation fold at 20 µM; 96,000 compounds, 1.2% hits; in the data active = activation fold above about 2
# tolC growth inh = E. coli tolC mutant growth inhibition | growth inhibition, % at 10 µM (by protocol) | E. coli BW25113 tolC mutant growth, OD615 | 65,000 compounds, 2.2% hits;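 active = growth inhibition at or above a cutoff equal to the mean over every tested compound plus 3 SD, cut at about 60% in these data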;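 note: growth measured after 20 h incubation at 37 °C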
#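 Signal: optical density read at 615 nm; Assay system: E. coli ΔtolC::kan strain BW25113; Times: 20 h incubation with compound, 37 °C; Dosing: 10 µM final, single dose.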
# Starred values were filed as active, the others as inactive; · = not tested or not shown. In the library only some 5.4% were active in any assay of this set; here they are far more common. Cut-off read from the data, not from the text of the source, unless noted: active = inhibition above about 30%; inactive = the rest.
SMILES,E coli WT exp,HePTP inh,PostGolgi ctrl,PostGolgi yeast,PLAP activator,tolC growth inh
CC(C)N1CC(O)=C(c2ccccc2)C1=N,5,1,5,-17,0.9,-2
Cc1cccc(NCN2C(=O)CSC2=O)c1,·,-14,·,·,·,·
Cn1c(C(=O)OCC(=O)NCc2ccco2)cc2sccc21,-4,9,0,7,1.3,-16
CCOC(=O)N1CCC(N(C(=O)Nc2ccc(Cl)c(Cl)c2)C(C)CC)CC1 (stereo not given),-8,2,39*,0,1.1,21
CC(C)NC(=O)C12CC3CCC(CC(C3)C1)C2,·,5,·,·,·,·
O=C(NNC(=O)c1ccc(SCC2CCCO2)c([N+](=O)[O-])c1)c1ccc(Cl)c([N+](=O)[O-])c1 (stereo not given),-1,·,-4,10,2.4*,·
Cc1onc(-c2ccccc2)c1C(=O)Nc1nnc(N(C)Cc2ccccc2)s1,-11,-5,16,4,1.2,61*
CCCCCCCN1C(=O)/C(=C2\SC(=S)NC2=O)c2ccccc21,·,4,·,·,·,·
Cc1cccc(S(=O)(=O)c2c(N)n(/N=C/c3ccco3)c3nc4ccccc4nc23)c1,-10,5,32*,6,1.6,12
Cc1ccc(C)c(N2CCN(Cc3nnnn3C3CCCCC3)CC2)c1,-11,12,38*,18,1.6,35
S=C(Nc1ccccc1)Nc1nc2ccccc2n1CCOc1ccccc1,11,·,32*,-1,0.9,·
O=C(c1ccc(C#CC2(O)CCCCC2)cc1)N1CCN(C(c2ccccc2)c2ccccc2)CC1,-14,·,5,12,1.7,·
O=c1c2cc(Br)ccc2nc(-c2cccc(C(F)(F)F)c2)n1O,63*,·,7,3,1,·
Cn1c(=O)c2c(nc(N3CCNCC3)n2Cc2cccc3ccccc23)n(C)c1=O,4,6,8,-4,1.5,-32
CN1CCCN(C(=O)Cc2c(Cl)cccc2Cl)c2nc3ccccc3nc21,-11,8,43*,1,1.1,70*
COc1ccc(N2CCN(Cc3cc(=O)oc4ccc(C)cc34)CC2)cc1,-2,·,11,-2,0.9,·
Cc1cccc(N2CCN(Cc3oc(CO)cc(=O)c3O)CC2)c1C,10,·,-3,9,2.2*,·
CCN1CCCC1CN(Cc1cc2cc(C)ccc2[nH]c1=O)C(=O)Nc1ccccc1OC (stereo not given),6,8,34*,7,1.6,-12
CCC1CCc2c(sc(NC(=O)c3ccccc3Br)c2C(=O)OC)C1 (stereo not given),·,2,·,·,·,·
COc1ccc(OC)c(C2C(C(=O)OCCc3ccccc3)=C(C)NC3=C2C(=O)CCC3)c1 (stereo not given),·,-12,·,·,·,·
CC(NC(=O)Cc1ccccc1)c1nc2ccccc2[nH]1 (stereo not given),-10,9,33*,-3,1.2,-7
COc1ccc(C2C(C(=O)OCC(=O)Nc3ccc(C)cc3)CCC(=O)N2c2ccc(OC)cc2)cc1 (stereo not given),-8,·,2,-11,2.4*,·
Cc1cccc(C)c1NC(=O)C(NC=O)c1ccc(N(C)C)cc1 (stereo not given),-1,6,3,-6,1,-10
COc1cc(CN2CCN(Cc3ccncc3)CC2)cc(OC)c1O,·,0,·,·,·,·
O=S(=O)(c1ccc(Br)s1)N1CCC(Cc2ccccc2)CC1,-21,·,0,-12,0.7,·
SMILES,E coli WT exp,HePTP inh,PostGolgi ctrl,PostGolgi yeast,PLAP activator,tolC growth inh
O=[N+]([O-])c1cc(NS(=O)(=O)c2cc(Cl)ccc2Cl)ccc1Cl,·,7,·,·,·,·
N#Cc1c(N)nc2c(c1-c1cccc(O)c1)CCCCCC2,3,3,21,-7,1,43
COc1cc2c(cc1OC)C(c1ccc(-c3cc(Cl)ccc3Cl)o1)=NCC2,-2,·,52*,26,1.3,·
COC(=O)CNC(=O)CSc1nc(N)cc(=O)[nH]1,3,·,31*,7,0.9,·
CCC(=O)Nc1ccc(NC(=O)/C=C/c2ccccc2)cc1,·,-3,·,·,·,·
O=C(CCC1CCCCC1)N1CCN(Cc2ccc3c(c2)OCO3)CC1,14,-10,38*,73*,1.3,27
O=[N+]([O-])c1ccc(CSc2cccc3cccnc23)cc1,·,-27,·,·,·,·
CC(=O)c1ccc(NC(=O)COc2ccc(C)cc2)cc1,·,3,·,·,·,·
Cc1ccc(NC(=O)CN2CCCN(S(=O)(=O)c3ccc(Br)s3)CC2)cc1,-8,·,33*,16,1.7,·
CC1CCc2c(sc3nc(CN4CCOCC4)nc(NS(=O)(=O)c4cccc([N+](=O)[O-])c4)c23)C1 (stereo not given),-1,·,23,-2,2.1*,·
Cc1[nH]c2ccc(-c3n[nH]c(=S)n3C)cc2c1C,4,9,10,-10,1.8,5
Cc1occc1C(=O)N/N=C/c1ccccc1,·,-18,·,·,·,·
COC(=O)c1[nH]cnc1C(=O)Nc1ccc(C)cc1C(=O)c1ccccc1,·,0,·,·,·,·
O=c1[nH]c(=O)n(-c2ccccc2Cl)c(O)c1C=Nc1ccc2c(c1)OCO2,·,8,·,·,·,·
Cc1nc(-c2ccccc2)sc1C(=O)CSc1ccc(F)cc1,-3,·,13,-1,1.2,·
O=C(CSc1nc2cc3ccccc3cc2[nH]1)Nc1ccc(F)cc1,-9,·,55*,2,1,·
CCOC(=O)C1CCN(Cc2ccc(Cl)c(Cl)c2)CC1,3,·,7,7,2*,·
COc1ccc(C(=O)N2CCCCCC2)cc1,·,-7,·,·,·,·
CCOC(=O)c1ccc(-c2ccc(C(=O)Nc3ccc(-c4nc5ccccc5o4)cc3)o2)cc1,·,3,·,·,·,·
O=C(NCc1ccco1)c1ccccc1NS(=O)(=O)c1ccc(Cl)s1,6,·,16,-6,2.1*,·
COC(=O)c1cn(Nc2ncc(C(F)(F)F)cc2Cl)c(=O)c2ccccc12,2,·,40*,-5,0.9,·
O=C(CN(C(=O)c1cc2c(s1)CCC2)C1CCCC1)NCc1cccs1,-4,-4,-7,-6,1.3,45
O=C1CCCc2ccccc2N1Cc1cccc(Cl)c1,9,·,27,16,0.9,·
O=C(NC1CCCC1)C(c1ccsc1)N(C(=O)Cc1cccs1)c1ccc(F)cc1 (stereo not given),-10,·,3,35*,1,·
c1ccc2c(-c3nc4ccccc4o3)cccc2c1,·,3,·,·,·,·
SMILES,E coli WT exp,HePTP inh,PostGolgi ctrl,PostGolgi yeast,PLAP activator,tolC growth inh
C=CCOc1ccc2ccccc2c1/C=N/NS(=O)(=O)c1ccccc1,·,-22,·,·,·,·
CCc1ccc(NS(=O)(=O)c2ccc(OC)c(C)c2)cc1,-3,·,36*,-10,1.3,·
CSc1nnc2n(C)c3c(c(=O)n12)C1(CCCC1)Cc1ccccc1-3,-1,8,38*,1,1,20
COc1ccc(C(=O)Nc2nnc(C(F)(F)F)s2)cc1,-16,-4,42*,-3,1.1,11
O=C(Nc1nnc(C2CC2)s1)c1cc(S(=O)(=O)N2CCN(c3ccccc3)CC2)ccc1Cl,0,·,33*,12,1,·
COc1cc(/C=C2/NC(=S)NC2=O)cc(Cl)c1OC(C)C,·,1,·,·,·,·
Cc1ccc2c(c1)NC(=O)C(CC(=O)NCCCN1CCCCC1)O2 (stereo not given),8,-2,0,-4,0.8,-13
O=C(c1ccc([N+](=O)[O-])cc1)n1c2c(c3ccccc31)CCCC2,·,104*,·,·,·,·

# Screens (PubChem BioAssay)
